Experimental data published in paper PMC7938327 (Journal of medicinal chemistry, 2017).

Legend:
[1] = biological target: T1, human recombinant ATX (Homo sapiens, UniProt Q13822); experiment: ATX nucleotide pyrophosphatase activity, pNP-TMP hydrolysis; assay type: biochemical; details: 1 mM pNP-TMP, 4 nM ATX, compound 0 to 1 μM
Method in brief: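 Human recombinant FLAG-tagged ATX was expressed in Sf9 insect cells and purified on anti-FLAG resin. Absorbance at 405 nm was read every 2 min for 1 h.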

[2] = biological target: T1, human recombinant ATX; experiment: ATX lysophospholipase D activity, FS-3 hydrolysis; assay type: biochemical; details: FS-3 substrate

Compound	pNP-TMP inhibition [1]	ATX inhibitory activity (in words) [2]
4-(2,4-Dichloro-5-(morpholinosulfonyl)benzamido)-2,6-difluoro-benzoic Acid [Compound 4]	none	inactive
O=C(Nc1c(F)c(F)c(F)c(F)c1F)c1cc(S(=O)(=O)N2CCOCC2)c(Cl)cc1Cl [Compound 3c, 2,4-Dichloro-5-(morpholinosulfonyl)-N-(perfluorophenyl)-benzamide]	none	poorly active
O=C(Nc1cc(Cl)c(Cl)c(Cl)c1)c1cc(S(=O)(=O)N2CCOCC2)c(Cl)cc1Cl [Compound 3d, 2,4-Dichloro-5-(morpholinosulfonyl)-N-(3,4,5-trichlorophenyl)-benzamide]	none	poorly active
COc1cc(NC(=O)c2cc(S(=O)(=O)N3CCOCC3)c(Cl)cc2Cl)cc(OC)c1OC [Compound 3e, 2,4-Dichloro-5-(morpholinosulfonyl)-N-(3,4,5-trimethoxyphenyl)-benzamide]	none	poorly active
N#Cc1c(F)cc(NC(=O)c2cc(S(=O)(=O)N3CCOCC3)c(Cl)cc2Cl)cc1F [Compound 3h, 2,4-Dichloro-N-(4-cyano-3,5-difluorophenyl)-5-(morpholinosulfonyl)benzamide]	none	–
COC(=O)c1c(F)cc(NC(=O)c2cc(S(=O)(=O)N3CCOCC3)c(Cl)cc2Cl)cc1F [Compound 3i, Methyl 4-(2,4-Dichloro-5-(morpholinosulfonyl)benzamido)-2,6-difluorobenzoate]	none	–
O=C(Nc1cc(F)c(F)c(F)c1Br)c1cc(S(=O)(=O)N2CCOCC2)c(Cl)cc1Cl [Compound 5, N-(2-Bromo-3,4,5-trifluorophenyl)-2,4-dichloro-5-(morpholinosulfonyl)benzamide]	none	–
O=S(=O)(c1cc(-c2nc3cccc(F)c3o2)c(Cl)cc1Cl)N1CCOCC1 [Compound 7, 2-(2,4-Dichloro-5-(morpholinosulfonyl)phenyl)-7-fluorobenzo[d]-oxazole]	none	failed to inhibit ATX
O=S(=O)(c1cc(-c2nc3cc(F)c(F)cc3[nH]2)c(Cl)cc1Cl)N1CCOCC1 [Compound 8, 4-((2,4-Dichloro-5-(5,6-difluoro-1H-benzo[d]imidazol-2-yl)-phenyl)sulfonyl)-morpholine]	none	failed to inhibit ATX
CN(C(=O)c1cc(S(=O)(=O)N2CCOCC2)c(Cl)cc1Cl)c1cccc(F)c1 [Compound 9, 2,4-Dichloro-N-(3-fluorophenyl)-N-methyl-5-(morpholinosulfonyl)benzamide]	none	only very weak potency
O=S(=O)(c1cc(CNc2ccc(F)c(F)c2)c(Cl)cc1Cl)N1CCOCC1 [Compound 10, N-(2,4-Dichloro-5-(morpholinosulfonyl)benzyl)-3,4-difluoroani-line]	none	inactive
O=S(=O)(c1cc(CNc2cc(F)c(F)c(F)c2)c(Cl)cc1Cl)N1CCOCC1 [Compound 11, N-(2,4-Dichloro-5-(morpholinosulfonyl)benzyl)-3,4,5-trifluoroani-line]	none	–
O=S(=O)(c1cc(C(=S)Nc2cccc(F)c2)c(Cl)cc1Cl)N1CCOCC1 [Compound 12, 2,4-Dichloro-N-(3-fluorophenyl)-5-(morpholinosulfonyl)-benzothioamide]	none	retained similar inhibitory activity as the amide analogues
O=S(=O)(c1cc(C(=S)Nc2ccc(F)c(F)c2)c(Cl)cc1Cl)N1CCOCC1 [Compound 13, 2,4-Dichloro-N-(3,4-difluorophenyl)-5-(morpholinosulfonyl)-benzothioamide]	none	retained similar inhibitory activity as the amide analogues
O=S(=O)(c1cc(C(=S)Nc2cc(Cl)c(F)c(Cl)c2)c(Cl)cc1Cl)N1CCOCC1 [Compound 15, 2,4-Dichloro-N-(3,5-dichloro-4-fluorophenyl)-5-(morpholinosulfonyl)-benzothioamide]	none	retained similar inhibitory activity as the amide analogues
O=S(=O)(Nc1cc(S(=O)(=O)N2CCOCC2)c(Cl)cc1Cl)c1cccc(F)c1 [Compound 19]	none	lost their ATX inhibitory activity
O=S(=O)(c1cc(N(S(=O)(=O)c2cccc(F)c2)S(=O)(=O)c2cccc(F)c2)c(Cl)cc1Cl)N1CCOCC1 [Compound 20]	none	lost their ATX inhibitory activity
O=S(=O)(Nc1cccc(F)c1)c1cc(S(=O)(=O)N2CCOCC2)c(Cl)cc1Cl [Compound 22, 2,4-Dichloro-N-(3-fluorophenyl)-5-(morpholinosulfonyl)-benzenesulfonamide]	none	lost their ATX inhibitory activity
O=S(=O)(Nc1cc(F)c(F)c(F)c1)c1cc(S(=O)(=O)N2CCOCC2)c(Cl)cc1Cl [Compound 23, 2,4-Dichloro-5-(morpholinosulfonyl)-N-(3,4,5-trifluorophenyl)-benzenesulfonamide]	none	lost their ATX inhibitory activity
O=C(Nc1cc(F)c(F)c(F)c1)c1cc(NN2CCOCC2)c(Cl)cc1Cl [Compound 25, 2,4-Dichloro-5-(morpholinoamino)-N-(3,4,5-trifluorophenyl)-benzamide]	none	completely lost ATX inhibitory activity
CS(=O)(=O)N(C(=O)c1cc(NN2CCOCC2)c(Cl)cc1Cl)c1cc(F)c(F)c(F)c1 [Compound 26a, 2,4-Dichloro-N-(methylsulfonyl)-5-(morpholinoamino)-N-(3,4,5-trifluorophenyl)-benzamide]	none	–
CN1CCN(S(=O)(=O)c2cc(C(=O)Nc3cc(F)c(F)c(F)c3)c(Cl)cc2Cl)CC1 [Compound 28a, 2,4-Dichloro-5-((4-methylpiperazin-1-yl)sulfonyl)-N-(3,4,5-trifluorophenyl)-benzamide]	none	–
CN1CCN(S(=O)(=O)c2cc(C(=O)Nc3cc(Cl)c(F)c(Cl)c3)c(Cl)cc2Cl)CC1 [Compound 28b, 2,4-Dichloro-N-(3,5-dichloro-4-fluorophenyl)-5-((4-methylpiperazin-1-yl)sulfonyl)benzamide]	none	–
CN1CCN(S(=O)(=O)c2cc(C(=S)Nc3cc(Cl)c(F)c(Cl)c3)c(Cl)cc2Cl)CC1 [Compound 29, 2,4-Dichloro-N-(3,5-dichloro-4-fluorophenyl)-5-((4-methylpipera-zin-1-yl)sulfonyl)-benzothioamide]	none	–
